Source: ChEMBL document CHEMBL5107946, “SF5- and SCF3-substituted tetrahydroquinoline compounds as potent bactericidal agents against multidrug-resistant persister Gram-positive bacteria” (RSC Med Chem, 2021)
≈ marks a conversion by molar mass, not a printed value. Calls of active or inactive are those of the source.

Assays:
Staphylococcus aureus [1] = experiment: Antibacterial activity against methicillin-resistant Staphylococcus aureus ST239 (ARLG 1644) assessed as bacterial growth inhibition incubated for 18 to 20 hrs by CLSI based broth microdilution assay; assay type: functional; conditions: time 18-20 hrs
Procedure, shortened: (§1)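 CLSI broth microdilution; compounds and control antibiotics made up at 10 mg mL−1 in DMSO (stock), serially diluted 1:2 across the plate. Inoculum adjusted to 0.5 McFarland, then diluted 1:100 into wells. Plates incubated static at 37 °C for 18–20 h before MIC read.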

Staphylococcus aureus [2] = experiment: Antibacterial activity against methicillin-resistant Staphylococcus aureus ST239 (ARLG 1665) assessed as bacterial growth inhibition incubated for 18 to 20 hrs by CLSI based broth microdilution assay; assay type: functional; conditions: time 18-20 hrs; procedure, shortened: as §1
Staphylococcus aureus [3] = experiment: Antibacterial activity against methicillin-resistant Staphylococcus aureus ST1312 (ARLG 1649) assessed as bacterial growth inhibition incubated for 18 to 20 hrs by CLSI based broth microdilution assay; assay type: functional; conditions: time 18-20 hrs; procedure, shortened: as §1
Staphylococcus aureus [4] = experiment: Antibacterial activity against methicillin-resistant Staphylococcus aureus ST239 (ARLG 1663) assessed as bacterial growth inhibition incubated for 18 to 20 hrs by CLSI based broth microdilution assay; assay type: functional; conditions: time 18-20 hrs; procedure, shortened: as §1
Enterococcus faecalis [5] = experiment: Antibacterial activity against vancomycin-resistant Enterococcus faecalis ATCC 51575 assessed as bacterial growth inhibition incubated for 18 to 20 hrs by CLSI based broth microdilution assay; assay type: functional; conditions: time 18-20 hrs; procedure, shortened: as §1
Staphylococcus aureus [6] = experiment: Antibacterial activity against Staphylococcus aureus ATCC 25923 assessed as bacterial growth inhibition at 16 ug/ml incubated for 18 to 20 hrs by CLSI based broth microdilution assay; assay type: functional, organism-based; conditions: dose 16.0 µg/ml, time 18-20 hrs
Procedure, shortened: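 Single-concentration screen at 16 μg mL−1 final. Overnight TSB culture was diluted 1:1000 in cation-adjusted MHB and grown to early exponential phase. 1 mL of culture was added to compound in glass tubes and incubated overnight at 37 °C. OD600 was read and normalized to the DMSO control after subtracting medium-only OD.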

Enterococcus faecalis [7] = experiment: Antibacterial activity against Enterococcus faecalis ATCC 29212 assessed as bacterial growth inhibition incubated for 18 to 20 hrs by CLSI based broth microdilution assay; assay type: functional; conditions: time 18-20 hrs; procedure, shortened: as §1
Staphylococcus aureus [8] = experiment: Antibacterial activity against Staphylococcus aureus ATCC 25923 assessed as bacterial growth inhibition incubated for 18 to 20 hrs by CLSI based broth microdilution assay; assay type: functional; conditions: time 18-20 hrs; procedure, shortened: as §1
Listeria monocytogenes = experiment: Antibacterial activity against Listeria monocytogenes ATCC 19115 assessed as bacterial growth inhibition incubated for 18 to 20 hrs by CLSI based broth microdilution assay; assay type: functional; conditions: time 18-20 hrs
Procedure, shortened: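 MIC by CLSI broth microdilution. Compounds were made as 10 mg mL−1 DMSO stocks and serially diluted 1:2. Inoculum was set to 0.5 McFarland and diluted 1:100 into the wells. Plates were incubated static at 37 °C for 18–20 h before reading the MIC.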

Staphylococcus aureus [9] = experiment: Antibacterial activity against methicillin-resistant Staphylococcus aureus ATCC 33592 assessed as bacterial growth inhibition incubated for 18 to 20 hrs by CLSI based broth microdilution assay; assay type: functional; conditions: time 18-20 hrs; procedure, shortened: as §1
Enterococcus faecium [10] = experiment: Antibacterial activity against vancomycin-resistant Enterococcus faecium ATCC 700221 assessed as bacterial growth inhibition incubated for 18 to 20 hrs by CLSI based broth microdilution assay
Staphylococcus aureus [11] = experiment: Antibacterial activity against methicillin-resistant Staphylococcus aureus USA300 assessed as bacterial growth inhibition incubated for 18 to 20 hrs by CLSI based broth microdilution assay; assay type: functional; conditions: time 18-20 hrs; procedure, shortened: as §1
Staphylococcus aureus [12] = experiment: Antibacterial activity against methicillin-resistant Staphylococcus aureus USA300 assessed as fold increase in MIC incubated for 30 days by resistance development based broth microdilution assay; assay type: functional; conditions: time 30 day
Procedure, shortened: (§2)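 Multi-step resistance selection over 30 days. MIC determined first. Each day, 5 μL from the turbid well just below the MIC was diluted 1:1000 in CA-MHB and used as inoculum for the next broth microdilution MIC. Resistance defined as a rise of more than four-fold over the starting MIC.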

Staphylococcus aureus [13] = experiment: Antibacterial activity against methicillin-resistant Staphylococcus aureus ATCC 33592 assessed as fold increase in MIC incubated for 30 days by resistance development based broth microdilution assay; assay type: functional; conditions: time 30 day; procedure, shortened: as §2
Enterococcus faecium [14] = experiment: Bactericidal activity against vancomycin-resistant Enterococcus faecium ATCC 700221 assessed as reduction in colony forming unit incubated for 20 hrs; conditions: ATCC 700221, 20 h
Staphylococcus aureus [15] = experiment: Bactericidal activity against methicillin-resistant Staphylococcus aureus USA300 assessed as reduction in colony forming unit incubated for 20 hrs; assay type: functional
Procedure, shortened: (§3)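 Follows the broth microdilution MIC plate. 4 μL taken from each well without growth, spotted in duplicate on tryptic soy agar and incubated static at 37 °C for 20 h. MBC taken as the concentration giving 99.9% reduction in CFU.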

Staphylococcus aureus [16] = experiment: Bactericidal activity against methicillin-resistant Staphylococcus aureus ATCC 33592 assessed as reduction in colony forming unit incubated for 20 hrs; assay type: functional; procedure, shortened: as §3
Enterococcus faecalis [17] = experiment: Bactericidal activity against vancomycin-resistant Enterococcus faecalis ATCC 51575 assessed as reduction in colony forming unit incubated for 20 hrs; assay type: functional; procedure, shortened: as §3
Staphylococcus aureus [18] = experiment: Bactericidal activity against Staphylococcus aureus ATCC 25923 assessed as reduction in colony forming unit incubated for 20 hrs; assay type: functional; procedure, shortened: as §3
Enterococcus faecalis [19] = experiment: Bactericidal activity against Enterococcus faecalis ATCC 29212 assessed as reduction in colony forming unit incubated for 20 hrs; assay type: functional; procedure, shortened: as §3
Cell membrane [20] = experiment: Induction of cell membrane permeability in Staphylococcus aureus ATCC 25923 at 4 ug/ml by DiOC2 dye based flow cytometry assay; conditions: dose 4.0 µg/ml
Procedure, shortened: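 Flow cytometry on S. aureus ATCC 25923 grown in TSB to exponential phase (OD600 0.2–0.3), then treated. Cells were washed twice in PBS and resuspended in buffer. To-PRO 3 iodide (red) and DiOC2 (green) were added and samples analysed immediately. The red/green ratio was used as the permeabilization readout, with bithionol 4 μg mL−1 as positive control.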

Cell membrane [21] = experiment: Induction of cell membrane disruption in persister Staphylococcus aureus ATCC 25923 at 32 ug/ml incubated for 6 hrs by scanning electron microscopy; conditions: dose 32.0 µg/ml

Row | Compound | MIC (Enterococcus faecalis [5]) [µg/mL] | Activity (Staphylococcus aureus [6]) | MIC (Enterococcus faecalis [7]) [µg/mL] | MIC (Staphylococcus aureus [8]) [µg/mL] | MIC (Listeria monocytogenes) [µg/mL] | MIC (Enterococcus faecium [10]) [µg/mL] | other results
1 | Cc1onc(-c2ccccc2)c1C(=O)N[C@@H]1C(=O)N2[C@@H]1SC(C)(C)[C@@H]2C(=O)O [OXACILLIN] |  |  |  |  |  |  | MIC (Staphylococcus aureus [1]): 512 µg/mL (≈ 1280 µM); MIC (Staphylococcus aureus [2]): 512 µg/mL (≈ 1280 µM); MIC (Staphylococcus aureus [3]): 256 µg/mL (≈ 638 µM); MIC (Staphylococcus aureus [4]): 256 µg/mL (≈ 638 µM)
2 | FC(F)(F)c1ccc2c(c1)N[C@@H](c1c[nH]nc1C(F)(F)F)[C@@H]1[C@H]3CC[C@H](C3)[C@H]21 | 8 (≈ 19.9 µM) | Active | 8 (≈ 19.9 µM) | 4 (≈ 9.97 µM) | 8 (≈ 19.9 µM) | 8 (≈ 19.9 µM) | MIC (Staphylococcus aureus [9]): 8 µg/mL (≈ 19.9 µM); MIC (Staphylococcus aureus [11]): 8 µg/mL (≈ 19.9 µM)
3 | O=C(O)c1cn(C2CC2)c2cc(N3CCNCC3)c(F)cc2c1=O [CIPROFLOXACIN] |  |  |  |  |  |  | fold change (FC) (Staphylococcus aureus [12]): 16; fold change (FC) (Staphylococcus aureus [13]): 64
4 | FS(F)(F)(F)(F)c1ccc2c(c1)[C@H]1[C@@H]3CC[C@@H](C3)[C@H]1[C@H](c1cn[nH]c1)N2 |  | Active |  | 16 (≈ 40.9 µM) |  |  | 
5 | FC(F)(F)c1n[nH]cc1-c1nc2ccc(S(F)(F)(F)(F)F)cc2c2c1[C@H]1CC[C@@H]2C1 | 8 (≈ 17.6 µM) | Active | 8 (≈ 17.6 µM) | 4 (≈ 8.78 µM) | 8 (≈ 17.6 µM) | 8 (≈ 17.6 µM) | MIC (Staphylococcus aureus [9]): 8 µg/mL (≈ 17.6 µM); MIC (Staphylococcus aureus [11]): 8 µg/mL (≈ 17.6 µM)
6 | CC(C)Oc1ccc2c(c1)[C@H]1[C@@H]3CC[C@@H](C3)[C@H]1[C@H](c1c[nH]nc1C(F)(F)F)N2 |  | Active |  |  |  |  | 
7 | CN[C@H](CC(C)C)C(=O)N[C@H]1C(=O)N[C@@H](CC(N)=O)C(=O)N[C@H]2C(=O)N[C@H]3C(=O)N[C@H](C(=O)N[C@H](C(=O)O)c4cc(O)cc(O)c4-c4cc3ccc4O)[C@H](O)c3ccc(c(Cl)c3)Oc3cc2cc(c3O[C@@H]2O[C@H](CO)[C@@H](O)[C@H](O)[C@H]2O[C@H]2C[C@](C)(N)[C@H](O)[C@H](C)O2)Oc2ccc(cc2Cl)[C@H]1O [VANCOMYCIN] | > 128 |  | 2 (≈ 1.38 µM) |  | 1 (≈ 0.69 µM) | > 128 | MBC (Enterococcus faecium [14]): > 128 µg/mL; MBC (Staphylococcus aureus [15]): 2 µg/mL (≈ 1.38 µM); MBC (Staphylococcus aureus [16]): 2 µg/mL (≈ 1.38 µM); MBC (Enterococcus faecalis [17]): > 128 µg/mL; MBC (Staphylococcus aureus [18]): 2 µg/mL (≈ 1.38 µM); MBC (Enterococcus faecalis [19]): 2 µg/mL (≈ 1.38 µM)
8 | FC(F)(F)c1n[nH]cc1[C@@H]1Nc2ccccc2[C@H]2[C@@H]3CC[C@@H](C3)[C@H]21 |  | Active |  |  |  |  | 
9 | FC(F)(F)Sc1ccc2c(c1)[C@H]1[C@@H]3CC[C@@H](C3)[C@H]1[C@H](c1c[nH]nc1C(F)(F)F)N2 | 8 (≈ 18.5 µM) | Active | 8 (≈ 18.5 µM) | 4 (≈ 9.23 µM) | 4 (≈ 9.23 µM) | 4 (≈ 9.23 µM) | MIC (Staphylococcus aureus [9]): 2 µg/mL (≈ 4.61 µM); MIC (Staphylococcus aureus [11]): 4 µg/mL (≈ 9.23 µM)
10 | O=C(O)c1ccc([C@@H]2Nc3ccc(S(F)(F)(F)(F)F)cc3[C@H]3[C@@H]4CC[C@@H](C4)[C@H]32)cc1 | 4 (≈ 8.98 µM) | Active | 4 (≈ 8.98 µM) | 4 (≈ 8.98 µM) | 4 (≈ 8.98 µM) | 4 (≈ 8.98 µM) | MIC (Staphylococcus aureus [9]): 4 µg/mL (≈ 8.98 µM); MIC (Staphylococcus aureus [11]): 16 µg/mL (≈ 35.9 µM)
11 | FC(F)(F)Oc1ccc2c(c1)[C@H]1[C@@H]3CC[C@@H](C3)[C@H]1[C@H](c1c[nH]nc1C(F)(F)F)N2 | 8 (≈ 19.2 µM) | Active | 8 (≈ 19.2 µM) | 4 (≈ 9.58 µM) | 4 (≈ 9.58 µM) | 4 (≈ 9.58 µM) | MIC (Staphylococcus aureus [9]): 4 µg/mL (≈ 9.58 µM); MIC (Staphylococcus aureus [11]): 8 µg/mL (≈ 19.2 µM)
12 | FS(F)(F)(F)(F)c1ccc2c(c1)[C@H]1[C@@H]3CC[C@@H](C3)[C@H]1[C@H](c1c[nH]cn1)N2 |  | Active |  | 8 (≈ 20.4 µM) |  |  | 
13 | CC(=O)NC[C@H]1CN(c2ccc(N3CCOCC3)c(F)c2)C(=O)O1 [LINEZOLID] |  |  |  |  | 2 (≈ 5.93 µM) |  | MBC (Enterococcus faecium [14]): > 128 µg/mL; MBC (Staphylococcus aureus [15]): 64 µg/mL (≈ 190 µM); MBC (Staphylococcus aureus [16]): 64 µg/mL (≈ 190 µM); MBC (Enterococcus faecalis [17]): > 128 µg/mL; MBC (Staphylococcus aureus [18]): 64 µg/mL (≈ 190 µM); MBC (Enterococcus faecalis [19]): 64 µg/mL (≈ 190 µM)
14 | Oc1c(Cl)cc(Cl)cc1Sc1cc(Cl)cc(Cl)c1O |  |  |  |  |  |  | Activity (Cell membrane [20]): Active; Activity (Cell membrane [21]): Active
15 | C/C(=C\C(=O)OCCCCCCCCC(=O)O)C[C@@H]1OC[C@H](C[C@@H]2O[C@H]2[C@@H](C)[C@H](C)O)[C@@H](O)[C@H]1O [MUPIROCIN] |  |  |  |  |  |  | fold change (FC) (Staphylococcus aureus [13]): >250
16 | FC(F)Oc1ccc2c(c1)[C@H]1[C@@H]3CC[C@@H](C3)[C@H]1[C@H](c1c[nH]nc1C(F)(F)F)N2 |  | Active |  |  |  |  | 
17 | Fc1ccc2c(c1)[C@H]1[C@@H]3CC[C@@H](C3)[C@H]1[C@H](c1c[nH]nc1C(F)(F)F)N2 |  | Active |  |  |  |  | 
